What all share (type): cell-based
In test [1] the test system is MIA PaCa-2 pancreatic cancer cells. Kind of test: Cell viability, resazurin assay. The note with it: 20 µM, 48 h, 5% FBS. Put shortly: (§1)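 Cell lines were maintained at 37°C, 5% CO2 to about 80% confluence: BxPC-3 in RPMI 1640, MIA PaCa-2 in DMEM, each with 10% FBS and penicillin/streptomycin. Trypsinized cells were plated at 1 × 10^4/well in 5% FBS medium and treated with 0–20 µM for 48 h. Resazurin (0.02% in DPBS) was added; fluorescence (ex 560/em 590 nm) was read after 2 h. EC50 came from nonlinear regression.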

Test [2] relates to BxPC-3 pancreatic cancer cells. In words: Cell viability, resazurin assay. The note with it: 20 µM, 48 h, 5% FBS. Put shortly: as §1
Background: Resazurin is reduced to fluorescent resorufin, in cell work by metabolically active cells.

The next test has as its system MIA PaCa-2 cells. In words: Apoptosis assay, AO/EB staining. The note with it: 0.5, 1 and 2 µM, 48 h, 5% FBS. Put shortly: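 MIA PaCa-2 cells (5 × 10^4 per chamber-slide well) exposed to test compound at 0.5, 1 and 2 µM for 48 h in medium with 5% FBS. Stained with AO/EB (10 µg/mL each) and imaged by fluorescence microscopy (x40, 480/30 nm excitation). Green intact nuclei scored as viable; orange-red, condensed nuclei as apoptotic. Images representative of triplicate experiments.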

The mark [3] stands for this setting: listed as farnesylthiosalicylamide.

The values that follow come from publication PMC4153604 (European journal of medicinal chemistry, 2014).

In the case of `CC(C)=CCC/C(C)=C/CC/C(C)=C/CSc1ccccc1C(=O)O` [FTS, S-t, t farnesylthiosalicylic acid], the “effect on viability of the cells” value in test [1] (listed as salirasib) and in test [2] (listed as salirasib) was “ineffective” throughout. Consider `CC(C)=CCC/C(C)=C/CC/C(C)=C/CSC[C@H](NC(=O)CCCCCN1CCN(C)CC1)C(=O)NC1CCCCCCC1` [8e, L-((4-methylpiperazinyl)hexanoyl)-S-(trans, trans-farnesyl) cysteine cyclooctylamide], for which the “mode of cell death (AO/EB staining)” value with MIA PaCa-2 cells is “signs of apoptosis were observed”. Consider `CC(C)=CCC/C(C)=C/CC/C(C)=C/CSc1ccccc1C(N)=O` [FTSA, S-t, t farnesylthiosalicylic amide], for which the “effect on viability of the cells” value in test [1] (setting [3]) and in test [2] (setting [3]) was “ineffective” throughout.
